Measurements of several laboratories.
Lines come from different studies, so protocols differ.
Target: Homeodomain-interacting protein kinase 1 (HIPK1, Homo sapiens, UniProt Q86Z02)

| Compound | effect on | mode | technique | concentration | measurement | result |
| --- | --- | --- | --- | --- | --- | --- |
| O=C(NCCCC1CCCCC1)c1ccc(CNC(=O)c2cnn(-c3ccccc3)c2C(F)(F)F)cc1 | cell-free assay |  | competition with immobilised ligand | 0.1 µM | remaining binding | 99% |
| COc1cc2ncnc(Nc3ccc(Oc4ccccc4)c(C)c3C)c2cc1OC | enzyme activity | inhibitor |  | 1 µM | inhibition | 3% |
| O=C(O)c1ccc2c(c1)nc(NCc1ccccc1)c1ccncc12 | enzyme activity | inhibitor | radiometric | 1 µM | remaining activity | 76% |
| CC(=O)c1c(NS(C)(=O)=O)c2cc(-c3ccc(Cl)cc3)c(-c3ccc(Cl)cc3Cl)nc2n(C)c1=O | cell-free assay |  | competition with immobilised ligand | 1 µM | remaining binding | 96% |
| CCN(CC)CCNC(=O)c1c(C)[nH]c(/C=C2\C(=O)Nc3ccc(F)cc32)c1C | enzyme activity | inhibitor |  | 10 µM | inhibition | 59% |
| O=C(O)c1ccc2c(c1)nc(Nc1ccccc1)c1ncncc12 | enzyme activity | inhibitor | radiometric | 1 µM | remaining activity | 11% |
| CN([C@@H]1CCc2c(CC(=O)O)c3cc(S(C)(=O)=O)ccc3n2C1)S(=O)(=O)c1ccc(F)cc1 | cell-free assay |  | competition with immobilised ligand | 1 µM | remaining binding | 77% |
| COc1cc2ncnc(Nc3ccc(F)c(Cl)c3)c2cc1OCCCN1CCOCC1 | cell-free assay |  |  | 0.5 µM | remaining signal | 97.6% |
| O=C(NCc1ncc(C(F)(F)F)cc1Cl)c1ccc2c(c1)C1(CCS(=O)(=O)CC1)[C@@H](C1CC1)N2S(=O)(=O)c1ccc(F)cc1 | cell-free assay |  | competition with immobilised ligand | 1 µM | remaining binding | 70% |
| O=C(O)c1ccc2c(c1)nc(NCCc1ccccc1)c1ncncc12 | enzyme activity | inhibitor | radiometric | 1 µM | remaining activity | 18% |
| C[C@H](c1ccc(F)cc1)N(Cc1cccc(C(=O)O)c1)C(=O)c1cnc2ccccc2c1 | cell-free assay |  | competition with immobilised ligand | 1 µM | remaining binding | 100% |
| COc1cccc(CCNc2nc3cc(C(=O)O)ccc3c3cncnc23)c1 | enzyme activity | inhibitor | radiometric | 1 µM | remaining activity | 36% |
| COc1cc(Nc2cnc(C#N)c(O[C@H](C)CN(C)C)n2)ncc1-c1cnn(C)c1 | enzyme activity | inhibitor | radiometric | 1 µM | remaining activity | 95% |
| FC(F)(F)Oc1cccc(-c2cnc3ccc(-c4ccncc4)nn23)c1 | enzyme activity | inhibitor | radiometric | 1 µM | activity vs control | 29% |
| CC/C(=N\NC(=O)NCc1cccc(O)c1)c1ccc(O)c(C)c1O | enzyme activity | inhibitor |  | 0.1 µM | inhibition | 6.3% |
| Cc1nccc(COC(=O)N2C[C@@H]3[C@@H](CNC(=O)c4ccc5[nH]nnc5c4)[C@@H]3C2)n1 | cell-free assay |  | competition with immobilised ligand | 1 µM | remaining binding | 82% |
| Nc1ncnc2occ(-c3ccc(NC(=O)Nc4cc(C(F)(F)F)ccc4F)cc3)c12 | cell-free assay | inhibitor |  | 20 µM | remaining signal | 0.1% |
| O=C(O)c1ccc2c(c1)nc(NCCc1cccc(F)c1)c1ccncc12 | enzyme activity | inhibitor | radiometric | 1 µM | remaining activity | 13% |
| CS(=O)(=O)c1cc(C2(NC(=O)c3cncc4c3cnn4-c3ccc(F)cc3)CC2)ccn1 | cell-free assay |  | competition with immobilised ligand | 1 µM | remaining binding | 92% |
| O=C(O)c1ccc2c(c1)nc(Nc1ccc(Cl)cc1)c1ccncc12 | enzyme activity | inhibitor | radiometric | 1 µM | remaining activity | 6% |
| COc1cc2c(N3CCN(C(=O)Nc4ccc(OC(C)C)cc4)CC3)ncnc2cc1OCCCN1CCCCC1 | cell-free assay |  |  | 0.5 µM | remaining signal | 98.9% |
| N#Cc1cccc(Nc2nc3cc(C(=O)O)ccc3c3cncnc23)c1 | enzyme activity | inhibitor | radiometric | 1 µM | remaining activity | 17% |
| FC(F)c1nc2ccccc2n1-c1nc(N2CCOCC2)nc(N2CCOCC2)n1 | enzyme activity | inhibitor |  | 10 µM | remaining activity | 100% |
| Cc1cc(NC(=O)c2cccc3cc(-c4cccc5[nH]nc(N)c45)ccc23)ccc1F | enzyme activity | inhibitor |  | 0.1 µM | activity vs control | 95% |
| COc1cccc(Nc2nc3cc(C(=O)O)ccc3c3cnccc23)c1 | enzyme activity | inhibitor | radiometric | 1 µM | remaining activity | 11% |
| Cc1ccc(Nc2nccc(N(C)c3ccc4c(C)n(C)nc4c3)n2)cc1S(N)(=O)=O | enzyme activity | inhibitor |  | 0.3 µM | inhibition | 11% |
| CN1CC(Oc2cnc(C#N)cc2-c2ccn3nc(NC(=O)C4CC4)cc3c2)C1 | enzyme activity | inhibitor |  | 1 µM | inhibition | -3% |
| COCCOc1nc(-c2ccc(Cl)nc2)nc2c1CN(C(=O)c1ncn3ccccc13)CC2 | cell-free assay |  | competition with immobilised ligand | 0.1 µM | remaining binding | 90% |
| CNC(=O)c1cc(Oc2ccc(NC(=O)Nc3ccc(Cl)c(C(F)(F)F)c3)cc2)ccn1 | enzyme activity | inhibitor |  | 10 µM | inhibition | 61% |
